These results are taken from publication PMC1976451 (Nucleic Acids Research, 2007).

“Also recorded” adds a separate entry of the source.

Data set [1] deals with pLuc705 cells. Kind of data set: MTT cell viability assay. The format is cell-based, human. The note with it: for inhibition of cell proliferation by monomers: 500 μM each, individually or in combination. An outline of the steps:
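pLuc705 cells seeded 20 h before at 9000 cells/well. Exposed 24 h to 0, 2, 10, 20, 40 or 60 μM conjugate in OptiMEM with 10% serum; arginine and X monomers given at 500 μM alone or combined. Phase images taken first, then MTT at 0.5 mg/ml final for 4 h at 37°C and DMSO/0.01M HCl 10 min. A540 read; % viability relative to mean of untreated wells; six points, two experiments.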
(Tetrazolium assays rely on reduction of a dye to a coloured formazan, in cell work by metabolically active cells.)

For data set [2] the following is noted: cited from earlier work.
Data set [3] deals with fresh rat red blood cells. The data set can be described thus: Hemolysis assay. The note with it: 60 μM, 1 h at 37°C, hemoglobin release (absorbance at 540 nm); four data points from two independent experiments. In kind it is cell-based. In outline: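 Fresh rat blood red cells exposed 1 h at 37°C to conjugate at 60 μM, with PBS as background and 0.005% TX-100 as positive control. Released hemoglobin read as absorbance at 540 nm. Mean ± SD of four data points from two independent experiments.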

Data set [4] has as its system pLuc705 cells. The data set can be described thus: Microscopic images of treated cells. In kind it is cell-based, human. The note with it: 60 μM, OptiMEM with 10% serum, 24 h, ×100. An outline of the steps:
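pLuc705 cells seeded at 9000 cells/well 20 h before treatment, then exposed 24 h to conjugate or vehicle in OptiMEM with 10% serum. Phase-contrast images were taken directly in culture medium on an inverted microscope, before the MTT read-out on the same wells.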

Data set [5] has as its system human β-globin thalassemic intron 2 mutated splice site at nucleotide 705 (pLuc705 cells). The data set can be described thus: Nuclear activity assay. The format is cell-based. The note with it: 24 h; for luciferase activity over the background: 1 μM, OptiMEM with or without 10% serum, RLU per microgram protein; for relative nuclear antisense activity in the oligoarginine, RX, RXR and RB panels: 1 and 5 μM; for luciferase activity compared with conjugates with 8 and 7 repeats: 10 μM; for luciferase activity in 60% serum: 60% serum-containing medium; for reduction of luciferase activity in 10% serum: versus 0% serum, R9−PMO data not shown. An outline of the steps:
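Splice-correction luciferase assay in pLuc705 cells, seeded 20 h before at 30 000 cells/well. Cells washed, then treated 24 h with conjugate at 1, 5 or 10 μM in OptiMEM with 0, 10, 30 or 60% serum. Lysed 30 min at 4°C, clarified at 1000g, and luminescence read after adding luciferase reagent. RLU normalised per μg protein (BCA). Mean ± SD of 6–9 points, three independent experiments.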

For data set [6], the system named is pLuc705 cells. The data set can be described thus: Propidium iodide membrane integrity. In kind it is cell-based, human. The note with it: for membrane damage / PI histogram shift with 0.5 or 5 h treatment: 60 μM, 0.5 and 5 h; for effect of addition of 10% serum on membrane toxicity: (RX)8−PMO data not shown; for effect on membrane integrity at higher concentrations: up to 60 µM tested.

For data set [7], the system named is pLuc705 cells. The data set can be described thus: Cell uptake assay. The format is cell-based, human. The note with it: 2 μM, media containing 30 and 60% serum. An outline of the steps:
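pLuc705 cells (HeLa stably carrying luciferase interrupted by β-globin intron 2 with mutated splice site at 705) seeded 20 h before at 100 000 cells/well. Treated 24 h with 2 μM 3′-carboxyfluorescein-tagged conjugate in OptiMEM with 0, 10, 30 or 60% serum. Trypsin 10 min at 37°C strips membrane-bound material, then cells are washed and analysed by flow cytometry. Mean fluorescence ± SD, six points, two independent experiments.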

In a further data set the test system is human liver HepG2 cells. The data set can be described thus: MTT toxicity in HepG2 cells. The note with it: up to 60 μM, data not shown. In kind it is cell-based. In outline:
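HepG2 cells kept in RPMI 1640 with 2 mM L-glutamine, 100 U/ml penicillin and 10% FBS at 37°C, 5% CO2. Treatments were in OptiMEM with or without FBS. MTT added to a final 0.5 mg/ml for 4 h at 37°C. Most of the medium was replaced with DMSO containing 0.01M HCl for 10 min at 37°C. A540 was normalized to the mean of untreated wells.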

On to `CC(=O)N[C@@H](CCCNC(=N)N)C(=O)NCCCCCC(=O)N[C@@H](CCCNC(=N)N)C(=O)NCCCCCC(=O)N[C@@H](CCCNC(=N)N)C(=O)NCCCCCC(=O)N[C@@H](CCCNC(=N)N)C(=O)NCCCCCC(=O)N[C@@H](CCCNC(=N)N)C(=O)NCCCCCC(=O)N[C@@H](CCCNC(=N)N)C(=O)NCCCCCC(=O)N[C@@H](CCCNC(=N)N)C(=O)NCCCCCC(=O)N[C@@H](CCCNC(=N)N)C(=O)NCCCCCC(=O)NCCC(=O)N1CCN(P(=O)(OC[C@@H]2CN(P(=O)(OC[C@@H]3CN(P(=O)(OC[C@@H]4CN(P(=O)(OC[C@@H]5CN(P(=O)(OC[C@@H]6CN(P(=O)(OC[C@@H]7CN(P(=O)(OC[C@@H]8CN(P(=O)(OC[C@@H]9CN(P(=O)(OC[C@@H]%10CN(P(=O)(OC[C@@H]%11CN(P(=O)(OC[C@@H]%12CN(P(=O)(OC[C@@H]%13CN(P(=O)(OC[C@@H]%14CN(P(=O)(OC[C@@H]%15CN(P(=O)(OC[C@@H]%16CN(P(=O)(OC[C@@H]%17CN(P(=O)(OC[C@@H]%18CN(P(=O)(OC[C@@H]%19CN(C(C)=O)C[C@H](n%20cnc%21c(N)ncnc%21%20)O%19)N(C)C)C[C@H](n%19ccc(N)nc%19=O)O%18)N(C)C)C[C@H](n%18cnc%19c(N)ncnc%19%18)O%17)N(C)C)C[C@H](n%17cc(C)c(=O)[nH]c%17=O)O%16)N(C)C)C[C@H](n%16cc(C)c(=O)[nH]c%16=O)O%15)N(C)C)C[C@H](n%15cnc%16c(=O)[nH]c(N)nc%16%15)O%14)N(C)C)C[C@H](n%14cnc%15c(N)ncnc%15%14)O%13)N(C)C)C[C@H](n%13ccc(N)nc%13=O)O%12)N(C)C)C[C@H](n%12cc(C)c(=O)[nH]c%12=O)O%11)N(C)C)C[C@H](n%11ccc(N)nc%11=O)O%10)N(C)C)C[C@H](n%10ccc(N)nc%10=O)O9)N(C)C)C[C@H](n9cnc%10c(N)ncnc%109)O8)N(C)C)C[C@H](n8cc(C)c(=O)[nH]c8=O)O7)N(C)C)C[C@H](n7cc(C)c(=O)[nH]c7=O)O6)N(C)C)C[C@H](n6ccc(N)nc6=O)O5)N(C)C)C[C@H](n5cc(C)c(=O)[nH]c5=O)O4)N(C)C)C[C@H](n4ccc(N)nc4=O)O3)N(C)C)C[C@H](n3ccc(N)nc3=O)O2)N(C)C)CC1` (some centres unmarked) [(RX)8−PMO], for which, in the data set with pLuc705 cells [1] (60 μM, OptiMEM with 10% serum, 24 h, mean of six data points), the cell viability (as a rule, the share of living cells, or the viability signal relative to a control) worked out at 40%. In addition, the “stability (of the peptide portion) in cells” value in data set [2] is recorded as “completely degraded”. In data set [3], the hemolytic activity result was “compatible with red blood cells”. Besides, in the data set on pLuc705 cells [4], the “appearance of treated cells (microscopic images)” value was “rounded and detached from the culture well”. In addition, in data set [5], the “luciferase activity over the background” value is reported as 10–15 fold; the “relative nuclear antisense activity in the oligoarginine, RX, RXR and RB panels” value is “highest nuclear antisense activities”. Also, the “relative nuclear activity at 2 μM” value in data set [5] (2 μM, OptiMEM with 10% serum, eleven conjugates with 0-8 X compared) was “highest activity”. The “change of luciferase activity on addition of 10% serum” value (“change … of 10% serum” for short) in data set [5] (5 μM) was “nearly doubled”. The “relative nuclear activity at 5 μM” value in data set [5] (5 μM, OptiMEM with 10% serum, eleven conjugates with 0-8 X compared) is reported as “highest activities”. Moreover, in the data set on pLuc705 cells [6], the “membrane damage / PI histogram shift with 0.5 or 5 h treatment” value was “little immediate membrane damage” and the “effect on membrane integrity at higher concentrations” value is on record as “significantly affect membrane integrity”. Besides, the “effect of addition of 10% serum on membrane toxicity” value in the data set on pLuc705 cells [6] (24 h) is on record as “significantly reduced membrane toxicity”.

Turning to `NCCCCCC(=O)O` [X, 6-aminohexanoic acid], in the data set with pLuc705 cells [1], the “inhibition of cell proliferation by monomers” value was “no inhibition of cell proliferation”.

Regarding `N=C(N)NCCC[C@H](N)C(=O)O` [arginine], in the data set on pLuc705 cells [1], the “inhibition of cell proliferation by monomers” value is reported as “no inhibition of cell proliferation”.

Consider RBRBRBB [(RB)3−PMO], for which the “luciferase activity compared with conjugates with 8 and 7 repeats” value in data set [5] is on record as “much lower luciferase activity”.

With RBRBRBRBRBB [(RB)5−PMO], the “luciferase activity compared with conjugates with 8 and 7 repeats” value in data set [5] is “much lower luciferase activity”.

With RBRBRBRBRBRBRBRBB [(RB)8−PMO], the “stability (of the peptide portion) in cells” value in data set [2] is on record as “only partially degraded”. The “change … of 10% serum” value in data set [5] (5 μM) is recorded as “nearly doubled”.

As to RRRRRRRRRXB [R9−PMO], in data set [5], the “luciferase activity in 60% serum” value is “no activity” and the “reduction of luciferase activity in 10% serum” value is “approximately 30%”.

In the case of RRRRRRRRXB [R8−PMO], in data set [5], the “luciferase activity in 60% serum” value is given as “no activity” and the “reduction of luciferase activity in 10% serum” value is “approximately 30%”.

As to RXRRXRRXRRXRXB [(RXR)4−PMOF], the “effect of higher serum concentrations on uptake” value in the data set with pLuc705 cells [7] was “decreased”.

Consider RXRRXRRXRRXRXB [(RXR)4−PMO], for which, in the data set with human liver HepG2 cells, the “toxicity in HepG2 cells” value is listed as “dose-dependent inhibition of cell proliferation”. In addition, the hemolytic activity result in data set [3] was “compatible with red blood cells”. In addition, in the data set on pLuc705 cells [4], the “appearance of treated cells (microscopic images)” value is “rounded and detached from the culture well”. Further, in data set [5], the “luciferase activity over the background” value is listed as 10–15 fold; the “relative nuclear antisense activity in the oligoarginine, RX, RXR and RB panels” value is recorded as “highest nuclear antisense activities”. Besides, in data set [5] (5 μM), the “change … of 10% serum” value was “nearly doubled”. In the data set with pLuc705 cells [6], the “membrane damage / PI histogram shift with 0.5 or 5 h treatment” value is on record as “slight shift towards the PI+ region; also recorded: little immediate membrane damage” and the “effect on membrane integrity at higher concentrations” value was “significantly affect membrane integrity”. Further, in the data set on pLuc705 cells [6] (60 µM, 24 h, serum-free medium, flow cytometry), the “cells in the PI+ region” value is on record as 57%. Further, in the data set on pLuc705 cells [6] (24 h), the “effect of addition of 10% serum on membrane toxicity” value was “significantly reduced membrane toxicity”.

As for RXRXRXB [(RX)3−PMO], the “luciferase activity compared with conjugates with 8 and 7 repeats” value in data set [5] is given as “much lower luciferase activity”.

On to RXRXRXRXRXB [(RX)5−PMO], for which the “luciferase activity compared with conjugates with 8 and 7 repeats” value in data set [5] is recorded as “much lower luciferase activity”.
